Experimental data: ChEMBL document CHEMBL1135865, “Novel guanidine-based inhibitors of inosine monophosphate dehydrogenase” (Bioorg Med Chem Lett, 2002)

What was measured:
[1] = molecular target: T1, Inosine-5'-monophosphate dehydrogenase 2 (Homo sapiens, UniProt P12268); test: In vitro inhibition of Inosine-5'-monophosphate dehydrogenase 2.
How it was run: (§1)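 Human type II IMPDH purified from E. coli expressing the gene; 40 nM enzyme, 400 µM IMP, 2 mM DTT in 0.1 M Tris, 0.1 M KCl, 3 mM EDTA pH 8.0; final DMSO 2.5%. Started with NAD (final 400 µM); after 2 h at 25 °C, NADH read at 340 nm.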

CCRF-CEM = test: Inhibitory concentration against human T-lymphoblast CEM cell line (ATCC) by CEM proliferation assay.; type: functional, cell-based
How it was run: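 CEM human T-lymphoblasts in RPMI 1640 with 10% heat-inactivated FBS plus penicillin/streptomycin, seeded 3000 cells/well with 0.5% DMSO. Compounds tested in triplicate from 10 uM top final concentration, 3-fold serial dilutions. Cells held 72 h in 5% CO2 humidified atmosphere. Viability measured by Alamar Blue (10% v/v, final 5 h), fluorescence at 530/590 nm.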

[2] = molecular target: T1, Inosine-5'-monophosphate dehydrogenase 2; test: The compound was tested for it's in vitro inhibitor potency against inosine monophosphate dehydrogenase II (IMPDH II)
How it was run: as §1, with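 “nm. IC50 for 50% inhibition of NADH accumulation from 4-parameter logistic fit.” for “nm.”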

Row | SMILES | IC50 [1] [nM] | also measured
1 | COc1cc(NC(=NC#N)Nc2cccc(CNC(=O)NCC3CCCO3)c2)ccc1-c1cnco1 (stereo not drawn) | 180 | –
2 | COc1cc(NC(=NC#N)Nc2cccc(CNC(=O)O[C@H]3CCOC3)c2)ccc1-c1cnco1 | 340 | –
3 | COc1cc(N/C(=N/c2cccnc2)NC#N)ccc1-c1cnco1 | 320 | –
4 | CCCCNC(=O)c1cccc(NC(=NC#N)Nc2ccc(-c3cnco3)c(OC)c2)c1 | 130 | –
5 | COc1cc(N/C(=N/c2cccc(C/N=C(\NC#N)Oc3ccccc3)c2)NC#N)ccc1-c1cnco1 | 16 | IC50 (CCRF-CEM): 410 nM
6 | COc1cc(NC(=NC#N)Nc2ccccc2C)ccc1-c1cnco1 | 2200 | –
7 | CCOC(=O)N=C(Nc1cccc(C)c1)Nc1ccc(-c2cnco2)c(OC)c1 | 740 | –
8 | CN/C(=N\c1ccc(-c2cnco2)c(OC)c1)Nc1cccc(C)c1 | > 3000 | –
9 | COc1cc(N=C(N)NC(=O)c2ccccc2)ccc1-c1cnco1 | 800 | –
10 | COc1cc(NC(=NC#N)Nc2ccccc2)ccc1-c1cnco1 | 250 | –
11 | COc1cc(NC(=O)Nc2cccc(C)c2)ccc1-c1cnco1 | 19 | –
12 | COc1cc(N=C(N)Nc2cccc(C)c2)ccc1-c1cnco1 | – | IC50 [2]: > 3000 nM
13 | COc1cc(N=C(NC(C)=O)Nc2cccc(C)c2)ccc1-c1cnco1 | > 1000 | –
14 | COc1cc(N/C(=N/C#N)Nc2cccc(CNC(=O)OCC3CCOC3)c2)ccc1-c1cnco1 (stereo not drawn) | – | IC50 [2]: 110 nM
15 | COc1cc(NC(=NC#N)Nc2ccccn2)ccc1-c1cnco1 | 340 | –
16 | COc1cc(NC(=N)NC#N)ccc1-c1cnco1 | 330 | –
17 | COc1cc(NC(=NC#N)NCc2cccc(C)c2)ccc1-c1cnco1 | 1100 | –
18 | COc1cc(N/C(=N/C#N)Nc2ccc(C)cc2)ccc1-c1cnco1 | 1500 | –
19 | COc1cc(NC(=NC#N)Nc2cccc(C)c2)ccc1-c1cnco1 | 240 | –
20 | CON/C(=N\c1ccc(-c2cnco2)c(OC)c1)Nc1cccc(C)c1 | 660 | –
21 | COc1cc(NC(=NC#N)Nc2cccc(OCCOc3ccccc3)c2)ccc1-c1cnco1 | 380 | –
22 | COc1cc(N/C(=N/c2cccc(CO)c2)NC#N)ccc1-c1cnco1 | 280 | –
